Test results taken from ChEMBL document CHEMBL3817745, “Structure-Activity Relationship for the 4(3H)-Quinazolinone Antibacterials” (J Med Chem, 2016).
≈ marks a conversion by molar mass, not a printed value.

Key:
Staphylococcus aureus [1] = assay: […] activity against methicillin-susceptible Staphylococcus aureus ATCC 29213; format: functional; settings: read-out: MBC99.9
Bacillus licheniformis = assay: Antibacterial activity against Bacillus licheniformis ATCC 12759 incubated for 16 to 20 hrs by microdilution method; format: functional
In short: (§1)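 CLSI broth microdilution. 2-fold serial dilutions were made in cation-adjusted Mueller–Hinton broth, with 5% lysed horse blood added for Streptococcus strains, in triplicate. Inoculum 5×10^5 CFU/mL. Plates incubated 36 °C for 16–20 h. MIC taken as the lowest concentration visibly inhibiting growth.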

Staphylococcus aureus [2] = assay: Antibacterial activity against methicillin-susceptible Staphylococcus aureus ATCC 29213 incubated for 16 to 20 hrs by microdilution method; format: functional
Staphylococcus aureus [3] = assay: Antibacterial activity against methicillin-resistant Staphylococcus aureus NRS70 incubated for 16 to 20 hrs by microdilution method; format: functional
Pseudomonas aeruginosa = assay: Antibacterial activity against Pseudomonas aeruginosa […] incubated for 16 to 20 hrs by microdilution method; format: functional; in short: as §1
Bacillus cereus = assay: Antibacterial activity against Bacillus cereus ATCC 13061 incubated for 16 to 20 hrs by microdilution method; format: functional; in short: as §1
[4] = tested on: Staphylococcus epidermidis; assay: Antibacterial activity against Staphylococcus epidermidis ATCC 35547 incubated for 16 to 20 hrs by microdilution method; format: functional; in short: as §1
Staphylococcus aureus [5] = assay: […] activity against multidrug resistant Staphylococcus aureus ATCC 27660; format: functional; settings: read-out: MBC99.9
Escherichia coli = assay: Antibacterial activity against Escherichia coli ATCC 25922 incubated for 16 to 20 hrs by microdilution method; format: functional; in short: as §1
Enterococcus faecalis [6] = assay: Antibacterial activity against vancomycin-resistant Enterococcus faecalis 99 clinical isolate incubated for 16 to 20 hrs by microdilution method; format: functional
Staphylococcus aureus [7] = assay: Bactericidal activity against methicillin-susceptible Staphylococcus aureus ATCC 29213 assessed as bacterial count at >=1 ug/ml (reference value: 1x10^6 CFU/ml); format: functional
Staphylococcus aureus [8] = assay: Antibacterial activity against mecA-positive methicillin/oxacillin/tetracycline-resistant Staphylococcus aureus ATCC 27660 incubated for 16 to 20 hrs by microdilution method; format: functional
Klebsiella aerogenes = assay: Antibacterial activity against Enterobacter aerogenes ATCC 35029 incubated for 16 to 20 hrs by microdilution method; format: functional; in short: as §1
[9] = Protein binding in human plasma at 20 uM after 2 hrs by UPLC based equilibrium dialysis method; format: ADME, cell-free
In short: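 Human plasma was tested by rapid equilibrium dialysis at a final compound concentration of 20 μM. Dialysis ran 2 h at 37 °C on an orbital shaker. Samples were quenched in acetonitrile with internal standard and quantified by UPLC with MRM detection. Triplicate, each measured in duplicate.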

HepG2 = assay: Cytotoxicity against human HepG2 cells incubated for 16 hrs by XTT assay; format: cell-based; settings: HepG2, 16 h
In short: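 HepG2 cells were tested with an XTT viability read-out, in triplicate. IC50 was obtained by nonlinear regression.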

Streptococcus oralis = assay: Antibacterial activity against Streptococcus oralis ATCC 9811 incubated for 16 to 20 hrs by microdilution method; format: functional; in short: as §1
Mus musculus = assay: AUC (0 to last) in ICR mouse peritonitis model infected with methicillin resistant Staphylococcus aureus ATCC 27660 at 10 mg/kg, iv administered as single dose measured up to 8 hrs by UPLC analysis; format: ADME, organism-based; design: dose 10 mg/kg, time 0 - last, route intravenous; settings: in vivo, 8 h
In short: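 Fast PK: female ICR mice (n = 2 per time point) given single tail-vein iv injection at 5, 10 or 20 mg/kg in 25% DMSO/65% propylene glycol/10% water (2.5, 5 or 10 mg/mL); terminal cardiac blood at 5 min, 40 min, 2, 4, 8 h; plasma analysed by UPLC with internal standard calibration.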

Staphylococcus aureus [10] = assay: Antibacterial activity against methicillin resistant Staphylococcus aureus ATCC 27660 infected in ICR mouse model of peritonitis assessed as mouse survival at 5 mg/kg, iv administered at 30 mins and 4.5 hrs post infection measured for 48 hrs relative to control; format: functional
Enterococcus faecalis [11] = assay: Antibacterial activity against methicillin-susceptible Enterococcus faecalis ATCC 29212 incubated for 16 to 20 hrs by microdilution method; format: functional; in short: as §1
Acinetobacter baumannii = assay: Antibacterial activity against Acinetobacter baumannii ATCC 17961 incubated for 16 to 20 hrs by microdilution method; format: functional; in short: as §1
Staphylococcus aureus [12] = assay: Antibacterial activity against mecA-positive multidrug resistant Staphylococcus aureus NRS120 incubated for 16 to 20 hrs by microdilution method; format: functional
Staphylococcus aureus [13] = assay: Antibacterial activity against vancomycin/methicillin-resistant Staphylococcus aureus VRS1 clinical isolate incubated for 16 to 20 hrs by microdilution method; format: functional
Klebsiella pneumoniae = assay: Antibacterial activity against Klebsiella pneumoniae ATCC 700603 incubated for 16 to 20 hrs by microdilution method; format: functional; in short: as §1
Staphylococcus aureus [14] = assay: […] activity against methicillin-resistant Staphylococcus aureus NRS70; format: functional; settings: read-out: MBC99.9
Streptococcus pyogenes = assay: Antibacterial activity against Streptococcus pyogenes ATCC 49399 incubated for 16 to 20 hrs by microdilution method; format: functional; in short: as §1
Enterococcus faecium = assay: Antibacterial activity against Enterococcus faecium NCTC 7171 incubated for 16 to 20 hrs by microdilution method; format: functional; in short: as §1
Staphylococcus aureus [15] = assay: Antibacterial activity against mecA-positive multidrug resistant Staphylococcus aureus NRS119 incubated for 16 to 20 hrs by microdilution method; format: functional
[16] = Hemolytic activity against human RBC at 64 ug/ml relative to control; format: ADME, cell-based, Erythrocyte; settings: erythrocyte
In short: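 Hemolysis was measured at a fixed 64 μg/mL on a 10% red-cell suspension from heparinized human blood. Triton-X served as the positive control, and results are given as percent hemolysis.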

Staphylococcus aureus [17] = assay: Antibacterial activity against mecA-positive multidrug resistant Staphylococcus aureus COL NRS100 incubated for 16 to 20 hrs by microdilution method; format: functional

Q: With C#Cc1ccc(/C=C/c2nc3ccccc3c(=O)n2-c2cccc(C(=O)O)c2)cc1 as the compound, how does the MBC (Staphylococcus aureus [1]) read?
A: Its MBC is 0.125 mg/L (≈ 0.319 µM).

Q: And the MIC (Bacillus licheniformis)?
A: The MIC was 128 mg/L (≈ 326 µM).

Q: And the MIC (Staphylococcus aureus [2])?
A: The MIC was 0.03 mg/L (≈ 0.0764 µM).

Q: What about the MIC (Staphylococcus aureus [3]) of the same compound?
A: The MIC was 0.03 mg/L (≈ 0.0764 µM).

Q: What about the MIC (Pseudomonas aeruginosa) of the same compound?
A: Its MIC is ≥ 16 mg/L.

Q: And the MIC (Bacillus cereus)?
A: The MIC was 128 mg/L (≈ 326 µM).

Q: And the MIC [4]?
A: The MIC was 0.008 mg/L (≈ 0.0204 µM).

Q: What about the MBC (Staphylococcus aureus [5]) of the same compound?
A: The MBC was 1 mg/L (≈ 2.55 µM).

Q: And the MIC (Escherichia coli)?
A: The MIC was ≥ 16 mg/L.

Q: What about the MIC (Enterococcus faecalis [6]) of the same compound?
A: The MIC was 128 mg/L (≈ 326 µM).

Q: What about the Activity (Staphylococcus aureus [7]) of the same compound?
A: Its Activity is “<=500 CFU/ml”.

Q: And the MIC (Staphylococcus aureus [8])?
A: Its MIC is 0.06 mg/L (≈ 0.153 µM).

Q: And the MIC (Klebsiella aerogenes)?
A: Its MIC is ≥ 16 mg/L.

Q: What about the PPB [9] of the same compound?
A: The PPB was 99.6%.

Q: What about the IC50 (HepG2) of the same compound?
A: Its IC50 is 82 mg/L (≈ 209 µM).

Q: And the MIC (Streptococcus oralis)?
A: Its MIC is 128 mg/L (≈ 326 µM).

Q: What about the AUClast (Mus musculus) of the same compound?
A: Its AUClast is 1540 µg·min/mL.

Q: What about the Efficacy (Staphylococcus aureus [10]) of the same compound?
A: The Efficacy was >50%.

Q: What about the MIC (Enterococcus faecalis [11]) of the same compound?
A: Its MIC is > 128 mg/L.

Q: And the MIC (Acinetobacter baumannii)?
A: The MIC was ≥ 16 mg/L.

Q: What about the MIC (Staphylococcus aureus [12]) of the same compound?
A: Its MIC is 0.5 mg/L (≈ 1.27 µM).

Q: And the MIC (Staphylococcus aureus [13])?
A: The MIC was 0.5 mg/L (≈ 1.27 µM).

Q: And the MIC (Klebsiella pneumoniae)?
A: The MIC was ≥ 16 mg/L.

Q: And the MBC (Staphylococcus aureus [14])?
A: Its MBC is 0.5 mg/L (≈ 1.27 µM).

Q: And the MIC (Streptococcus pyogenes)?
A: The MIC was 128 mg/L (≈ 326 µM).

Q: What about the MIC (Enterococcus faecium) of the same compound?
A: The MIC was > 128 mg/L.

Q: And the MIC (Staphylococcus aureus [15])?
A: The MIC was 0.06 mg/L (≈ 0.153 µM).

Q: And the Activity [16]?
A: Its Activity is < 1%.

Q: What about the MIC (Staphylococcus aureus [17]) of the same compound?
A: The MIC was 0.25 mg/L (≈ 0.637 µM).
